Data published in ChEMBL document CHEMBL1148614, “Synthesis and evaluation of 2-anilino-3-phenylsulfonyl-6-methylpyridines as corticotropin-releasing factor1 receptor ligands” (Bioorg Med Chem Lett, 2006).

Columns and labels:
[1] = target: T1, Corticotropin-releasing factor receptor 1 (Rattus norvegicus, UniProt P35353); assay: Displacement of [125I]Tyr-o-CRF from CRF1 receptor in rat frontal cortex homogenates; assay type: tissue-based
T1 sequence (P35353 whole entry): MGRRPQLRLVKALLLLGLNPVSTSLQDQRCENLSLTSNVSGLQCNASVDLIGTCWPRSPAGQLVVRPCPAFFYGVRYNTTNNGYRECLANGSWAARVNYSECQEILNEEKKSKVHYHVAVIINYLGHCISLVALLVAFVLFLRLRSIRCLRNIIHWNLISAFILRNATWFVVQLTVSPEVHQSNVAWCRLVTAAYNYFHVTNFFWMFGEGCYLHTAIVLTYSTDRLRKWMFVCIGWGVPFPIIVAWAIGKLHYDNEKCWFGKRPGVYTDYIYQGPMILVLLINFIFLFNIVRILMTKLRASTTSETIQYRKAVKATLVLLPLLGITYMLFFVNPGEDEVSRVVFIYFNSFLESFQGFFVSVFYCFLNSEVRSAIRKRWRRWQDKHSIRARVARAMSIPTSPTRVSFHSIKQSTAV

[2] = Half life in Sprague-Dawley rat at 0.5 mg/kg, iv; assay type: ADME, organism-based; parameters: dose 0.5 mg/kg, route intravenous; conditions: in vivo
Rattus norvegicus = assay: Volume of distribution in Sprague-Dawley rat at 0.5 mg/kg, iv; assay type: ADME, organism-based; parameters: dose 0.5 mg/kg, route intravenous; conditions: in vivo
[3] = AUC in Sprague-Dawley rat at 2.0 mg/kg, po; assay type: ADME, organism-based; parameters: dose 2 mg/kg, route oral; conditions: plasma
Procedure, shortened: (§1)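 Cassette dosing in Sprague–Dawley rats (n = 3 per route). Oral dose 2 mg/kg, with plasma sampled at 0, 0.5, 1, 2, 4, 6, 8 and 24 h. Plasma drug levels measured by LC/MS/MS.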

[4] = Cmax in Sprague-Dawley rat at 2.0 mg/kg, po; assay type: ADME, organism-based; parameters: dose 2 mg/kg, route oral; conditions: in vivo; procedure, shortened: as §1
[5] = Clearance in Sprague-Dawley rat at 0.5 mg/kg, iv; assay type: ADME, organism-based; parameters: dose 0.5 mg/kg, route intravenous; conditions: in vivo
[6] = Bioavailability in Sprague-Dawley rat at 2.0 mg/kg, po; assay type: ADME, organism-based; conditions: in vivo; procedure, shortened: as §1

A Ki [1] of 249 nM was found for `COc1cccc(S(=O)(=O)c2ccc(C)nc2Nc2c(C)cc(C)cc2C)c1` in this work.

A Ki [1] of 132 nM was found for `Cc1cc(C)c(Nc2nc(C)ccc2S(=O)(=O)c2cccc(OCc3ccccc3)c2)c(C)c1` in this work.

A Ki [1] of 34 nM was found for `COc1cc(COc2ccc(S(=O)(=O)c3ccc(C)nc3Nc3c(C)cc(C)cc3C)cc2)cc(OC)c1` in this work.

A Ki [1] of 268 nM was found for `Cc1cc(C)c(Nc2nc(C)ccc2S(=O)(=O)c2ccc(OC(F)(F)F)cc2)c(C)c1` in this work.

A Ki [1] of 395 nM was found for `Cc1cc(C)c(Nc2nc(C)ccc2S(=O)(=O)c2ccc(OCCCCC#N)cc2)c(C)c1` in this work.

A Ki [1] of 1080 nM was found for `Cc1cc(C)c(Nc2nc(C)ccc2S(=O)(=O)c2ccc(CO)cc2)c(C)c1` in this work.

A Ki [1] of 1780 nM was found for `Cc1ccc(S(=O)(=O)c2c(C)cc(C)nc2Nc2c(C)cc(C)cc2C)cc1` in this work.

A Ki [1] of 198 nM was found for `COc1ccc(S(=O)(=O)c2ccc(C)nc2Nc2c(C)cc(C)cc2C)cc1` in this work.

A Ki [1] of 119 nM was found for `C=CCOc1ccc(S(=O)(=O)c2ccc(C)nc2Nc2c(C)cc(C)cc2C)cc1` in this work.

A Ki [1] of 5170 nM was found for `Cc1cccc(S(=O)(=O)c2c(C)cc(C)nc2Nc2c(C)cc(C)cc2C)c1` in this work.

A half-life [2] of 5.1 h, a Ki [1] of 52 nM and a Vss (Rattus norvegicus) of 25 L/kg were found for `CCc1ccc(S(=O)(=O)c2ccc(C)nc2Nc2c(C)cc(C)cc2C)cc1` in this work. For the same compound, the AUC [3] was 0.347 µM·h, the Cmax [4] was 72 nM and the clearance [5] was 86.7 mL/min/kg. It also gave a bioavailability [6] of 35%.

A Ki [1] of 75 nM was found for `Cc1cc(C)c(Nc2nc(C)ccc2S(=O)(=O)c2ccc(OCc3cccc(C#N)c3)cc2)c(C)c1` in this work.

A Ki [1] of 58 nM was found for `COc1cccc(COc2ccc(S(=O)(=O)c3ccc(C)nc3Nc3c(C)cc(C)cc3C)cc2)c1` in this work.

A Ki [1] of 157 nM was found for `Cc1cc(C)c(Nc2nc(C)ccc2S(=O)(=O)c2ccc(OCc3ccc(C#N)cc3)cc2)c(C)c1` in this work.

A Ki [1] of 145 nM was found for `Cc1ccc(S(=O)(=O)c2ccc(C)nc2Nc2c(C)cc(C)cc2C)cc1` in this work.

A Ki [1] of 857 nM was found for `Cc1cc(C)c(Nc2nc(C)ccc2S(=O)(=O)Cc2ccc(Cl)cc2)c(C)c1` in this work.

A Ki [1] greater than 10000 nM was found for `Cc1cc(C)c(Nc2nc(C)cc(C)c2S(=O)(=O)c2ccccc2C)c(C)c1` in this work.

A Ki [1] of 635 nM was found for `Cc1cc(C)c(Nc2nc(C)ccc2S(=O)(=O)c2ccc(OCCCC#N)cc2)c(C)c1` in this work.

A half-life [2] of 3.5 h, a Ki [1] of 17 nM and a Vss (Rattus norvegicus) of 8 L/kg were found for `COc1ccccc1COc1ccc(S(=O)(=O)c2ccc(C)nc2Nc2c(C)cc(C)cc2C)cc1` in this work. It also gave an AUC [3] of 0.176 µM·h, a Cmax [4] of 48 nM and a clearance [5] of 58.3 mL/min/kg. The bioavailability [6] was 16%.

A Ki [1] greater than 10000 nM was found for `Cc1cc(C)c(Nc2nc(C)cc(C)c2S(=O)(=O)c2ccccc2)c(C)c1` in this work.

A Ki [1] greater than 10000 nM was found for `Cc1ccc(S(=O)(=O)c2ccc(Nc3c(C)cc(C)cc3C)nc2C)cc1` in this work.

A Ki [1] of 250 nM was found for `Cc1cc(C)c(Nc2nc(C)ccc2S(=O)(=O)c2ccc(OCc3ccccn3)cc2)c(C)c1` in this work.

A half-life [2] of 3 h, a Ki [1] of 32 nM and a Vss (Rattus norvegicus) of 10 L/kg were found for `Cc1cc(C)c(Nc2nc(C)ccc2S(=O)(=O)c2ccc(OCc3ccccc3)cc2)c(C)c1` in this work. The AUC [3] was 0.167 µM·h, the Cmax [4] was 42 nM and the clearance [5] was 78.3 mL/min/kg. The bioavailability [6] was 18%.

A Ki [1] of 49 nM was found for `COC(=O)c1cccc(COc2ccc(S(=O)(=O)c3ccc(C)nc3Nc3c(C)cc(C)cc3C)cc2)c1` in this work.
